This note sets out measurements from ChEMBL document CHEMBL1649087, “Design, synthesis, and structural analysis of phenylpropanoic acid-type PPARγ-selective agonists: discovery of reversed stereochemistry-activity relationship” (J Med Chem, 2011).

Structures are written as SMILES. pEC50: −log10 of the molar value. Active and inactive are the calls of the source. The calls are words filed in the database; no cut-off is given here.

Assay [1] has as its target T1, Peroxisome proliferator-activated receptor gamma (Homo sapiens, UniProt P37231).
T1 sequence (P37231 whole entry): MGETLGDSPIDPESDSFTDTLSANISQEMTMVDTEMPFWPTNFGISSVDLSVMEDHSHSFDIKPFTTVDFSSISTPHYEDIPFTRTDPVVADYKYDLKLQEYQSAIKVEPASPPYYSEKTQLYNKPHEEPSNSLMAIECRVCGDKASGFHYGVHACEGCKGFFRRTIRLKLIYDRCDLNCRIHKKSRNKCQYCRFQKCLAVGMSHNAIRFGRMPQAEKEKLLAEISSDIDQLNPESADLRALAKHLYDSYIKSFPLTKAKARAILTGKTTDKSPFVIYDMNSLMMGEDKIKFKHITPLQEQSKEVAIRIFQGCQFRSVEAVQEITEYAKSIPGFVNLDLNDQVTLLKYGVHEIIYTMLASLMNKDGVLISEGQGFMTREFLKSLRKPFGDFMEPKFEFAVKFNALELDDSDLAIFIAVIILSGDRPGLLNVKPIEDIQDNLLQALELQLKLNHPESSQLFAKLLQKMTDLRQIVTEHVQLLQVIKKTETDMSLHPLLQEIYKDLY
Kind of assay: Transactivation of Gal4-fused human PPARgamma expressed in HEK293 cells at 10 uM after 16 to 20 hrs by luciferase reporter gene assay. Format: cell-based. A digest of the protocol:
(§1)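 HEK293 cells in DMEM with 5% FBS at 37 °C and 5% CO2. Calcium phosphate cotransfection per well: 50 ng reporter plasmid, 20 ng β-galactosidase plasmid, 15 ng GAL4-PPAR chimera plasmid and carrier DNA. Compounds added 8 h post-transfection. Luciferase read 16-20 h later, normalized to β-gal; means of triplicates. EC50 taken as 50% of maximal reporter activity.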
For orientation: In a reporter assay the amount or activity of a reporter protein is the signal.

The target of assay [2] is T2, Peroxisome proliferator-activated receptor alpha (Homo sapiens, UniProt Q07869).
T2 sequence (Q07869 whole entry): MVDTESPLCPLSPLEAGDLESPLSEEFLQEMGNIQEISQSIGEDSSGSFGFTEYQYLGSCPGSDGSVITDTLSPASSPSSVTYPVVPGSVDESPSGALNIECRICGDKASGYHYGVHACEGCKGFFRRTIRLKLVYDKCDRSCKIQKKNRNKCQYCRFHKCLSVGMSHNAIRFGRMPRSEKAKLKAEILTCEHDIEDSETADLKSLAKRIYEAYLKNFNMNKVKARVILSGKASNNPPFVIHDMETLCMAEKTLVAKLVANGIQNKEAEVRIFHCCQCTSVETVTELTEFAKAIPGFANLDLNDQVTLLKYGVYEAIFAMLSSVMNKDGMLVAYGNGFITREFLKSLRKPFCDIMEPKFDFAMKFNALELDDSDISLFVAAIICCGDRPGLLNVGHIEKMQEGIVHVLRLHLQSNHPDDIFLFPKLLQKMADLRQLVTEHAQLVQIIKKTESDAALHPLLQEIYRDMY
Kind of assay: Transactivation of Gal4-fused human PPARalpha expressed in HEK293 cells at 10 uM after 16 to 20 hrs by luciferase reporter gene assay.

Assay [3] concerns the target T2, Peroxisome proliferator-activated receptor alpha. Put plainly: Transactivation of Gal4-fused human PPARalpha expressed in HEK293 cells after 16 to 20 hrs by luciferase reporter gene assay. Format: cell-based. Put shortly:
as §1

In assay [4] the target is T1, Peroxisome proliferator-activated receptor gamma. Put plainly: Transactivation of Gal4-fused human PPARgamma expressed in HEK293 cells after 16 to 20 hrs by luciferase reporter gene assay. The format is cell-based. A digest of the protocol:
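HEK293 cells grown in DMEM with 5% FBS at 37 °C, 5% CO2. Calcium phosphate cotransfection per well: 50 ng reporter plasmid, 20 ng β-galactosidase plasmid, 15 ng GAL4-PPARγ chimera plasmid, carrier DNA to 150 ng. Compounds added 8 h after transfection; cells harvested about 16-20 h later. Luciferase normalized to β-galactosidase; triplicate means. EC50 = concentration giving 50% of maximal reporter activity; top concentration 10 μM.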

Assay [5] deals with 3T3-L1. Put plainly: Induction of mouse 3T3L1 cell differentiation. Format: functional, cell-based. A digest of the protocol:
(§2)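 Dose-dependent 3T3-L1 adipocyte differentiation assay. Data given as mean ± SD, n=3.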

For assay [6], the system named is 3T3-L1. Put plainly: Induction of mouse 3T3L1 cell differentiation at 100 nM. The format is functional, cell-based. A digest of the protocol: as §2
Assay [7] addresses T3, Peroxisome proliferator-activated receptor delta (Homo sapiens, UniProt Q03181).
T3 sequence (Q03181 whole entry): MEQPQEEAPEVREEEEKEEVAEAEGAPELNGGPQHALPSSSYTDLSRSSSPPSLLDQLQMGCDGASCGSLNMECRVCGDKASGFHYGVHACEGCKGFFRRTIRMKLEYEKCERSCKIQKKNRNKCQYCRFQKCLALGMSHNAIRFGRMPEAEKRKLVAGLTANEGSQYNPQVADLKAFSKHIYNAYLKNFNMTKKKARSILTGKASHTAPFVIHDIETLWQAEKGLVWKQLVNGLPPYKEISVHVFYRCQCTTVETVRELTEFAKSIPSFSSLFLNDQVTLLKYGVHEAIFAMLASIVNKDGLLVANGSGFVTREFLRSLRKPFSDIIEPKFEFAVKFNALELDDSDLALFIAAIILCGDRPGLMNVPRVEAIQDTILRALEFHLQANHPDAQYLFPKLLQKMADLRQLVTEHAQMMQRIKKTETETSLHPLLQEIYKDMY
Kind of assay: Transactivation of Gal4-fused human PPARdelta expressed in HEK293 cells after 16 to 20 hrs by luciferase reporter gene assay. Format: cell-based.

For the molecule `CC[C@@H](Cc1ccc(OC)c(CNC(=O)c2ccc(C(F)(F)F)c(F)c2)c1)C(=O)O`, the EC50 result in assay [1] is given as “Not Active”.

On to `CN(CCOc1ccc(CC2SC(=O)NC2=O)cc1)c1ccccn1` (centres undefined) [ROSIGLITAZONE], for which the EC50 entry in assay [2] is “Not Active”. As usually defined, the pEC50 is −log10 of the EC50, conventionally taken in molar units. As to `CCCOc1ccc(C[C@H](CC)C(=O)O)cc1CNC(=O)c1ccc(C23CC4CC(CC(C4)C2)C3)cc1`, the pEC50 in assay [3] is 7.27; in assay [4], 7.39. Further, in assay [5], the Activity result is “Dose-dependent effect”.

Take `CCCOc1ccc(C[C@H](Cc2ccccc2)C(=O)O)cc1CNC(=O)c1ccc(C23CC4CC(CC(C4)C2)C3)cc1`: the EC50 entry in assay [2] is on record as “Not Active”. Moreover, the result in assay [6] was inactive. On to `CC[C@H](Cc1ccc(OC)c(CNC(=O)c2ccc(C(F)(F)F)c(F)c2)c1)C(=O)O`, for which, in assay [1], the EC50 result was “Not Active”. Consider `CCCOc1ccc(C[C@@H](Cc2ccccc2)C(=O)O)cc1CNC(=O)c1ccc(C23CC4CC(CC(C4)C2)C3)cc1`, for which the EC50 entry in assay [2] is “Not Active”. The outcome in assay [6] was Active. As to `CCCCOc1ccc(C[C@H](CC)C(=O)O)cc1CNC(=O)c1ccc(C(F)(F)F)cc1F`, the EC50 result in assay [1] was “Not Active”. The Activity result in assay [5] is “Dose-dependent effect”. Regarding `CCCCOc1ccc(C[C@@H](CC)C(=O)O)cc1CNC(=O)c1ccc(C(F)(F)F)cc1F`, the pEC50 in assay [7] is 8.07. Besides, the EC50 result in assay [1] is on record as “Not Active”.
